Compounds with a hit are over-represented: about 2.2% of the library has one in this group of screens.
FLuc stim CS = firefly luciferase counter-screen for stimulation assays | ATPlite luciferase biochemical, luminescence, 10 min; 0 = ATP-free wells, 1 = DMSO control | activation factor at 10 µM | 200,000 tested, under 10 active;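 active = luciferase activation factor, scaled between plate controls, of at least 2 with compound at 10 µM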
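test system = cell-free luciferase reagent | medium = PBS as buffer for the ATP substrate | dosing = test compounds dosed from 2 mM stocks in 100% DMSO | incubation = 10 min at ambient temperature | detection = luminescence measurement of luciferase light output | benchmarks = low control with PBS replacing ATP, high control enzyme plus ATP without compound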
PPC-1+TRAIL kill = PPC-1 cancer cell killing with TRAIL present. cell killing (% activity), % at 4 µM or 5 µM. AID 1443. PPC-1 cells + TRAIL, ATPLite viability luminescence. 0.41% of 220,000 active;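 active = cell killing above 50% in the first pass at 4 µM, then a duplicate retest at 5 µM averaging 50% or more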;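 note: plate controls were cells with TRAIL plus DMSO for no effect and medium-only wells lacking cells for full effect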
TRAIL sens C8 = caspase-8 TRAIL sensitization | inhibition (viability loss, TRAIL sensitization), % at 10 µM | 1% of 360,000 active | NB7+C8 cells + TRAIL, ATPlite viability luminescence | AID 624354;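 active = compounds causing at least 50% loss of cell viability in the single-dose screen, relative to plate controls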
HSP90 inh = HSP90 refolding inhibition in rabbit reticulocyte lysate; luciferase refolding luminescence, 3 h; inhibition, % at 5.6 µM; 0.91% of 290,000 active; AID 1789;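 active = inhibition above the screen-wide mean plus 3 SD, computed separately per campaign, cut at about 16% in these data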;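 note: 0% = DMSO wells and 100% = 60 µM geldanamycin wells; inhibitors lower the luminescence because luciferase stays unfolded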
FLuc inh counter = inhibits firefly luciferase, flagging false hits in luciferase inhibition screens | 1.5% of 200,000 active | P08659 | AID 1006 | inhibition, % at 10 µM | ATPLite firefly luciferase biochemical luminescence, 10 min;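 active = inhibition above about 50% when tested at 10 µM, limit read from the data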
STAT3 inh = STAT3 signaling inhibition | 0.89% of 190,000 active | U3A cells, IL-6 STAT3-luciferase reporter, luminescence; host cell line lacks STAT1 | inhibition, % at 5.5 µM;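 active = inhibition above the mean inhibition across all screened compounds plus 3 SD, cut at about 44% in these data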;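 note: 0% = DMSO only wells and 100% = 100 µM nifuroxazide control wells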
Active calls of the source: *; / = no result shown.

SMILES	FLuc stim CS	PPC-1+TRAIL kill	TRAIL sens C8	HSP90 inh	FLuc inh counter	STAT3 inh
Cc1ccc(C(=O)COC(=O)CNC(=O)c2cccs2)cc1	1.1	20	-7	0	-8	-6
Cc1nn(-c2ccccc2)c(Cl)c1/C=N/NC(=O)c1ccccc1NS(=O)(=O)c1cccs1	0.9	-3	8	-5	8	-4
C/C(=N\NC(=O)COc1ccc(C)cc1C(C)C)c1cc2ccccc2o1	0.3	16	47	-1	72*	-4
CCn1nc(C(=O)NCCc2ccc(S(N)(=O)=O)cc2)c2ccccc2c1=O	1.1	-2	47*	1	-7	8
C(=C\c1ccccc1)/C=N/Nc1nc2ccccc2[nH]1	0.4	21	4	-3	63*	-15
COC(=O)CCCC(=O)N1CCCC(C(=O)c2ccc(OC)cc2C)C1 (configuration not stated)	1.1	6	-10	2	-6	9
N/C(=N\OC(=O)c1ccc2ccccc2c1)c1ccccc1Cl	/	/	93*	0	/	/
CSc1ccc(C2NN=C(c3ccccc3)S2)cc1 (configuration not stated)	/	/	84*	/	/	/
O=C(NCc1ccccn1)C1CCCN(S(=O)(=O)c2cc(Cl)ccc2Cl)C1 (configuration not stated)	/	/	56*	/	/	/
CCCc1nc(SCC(=O)Nc2nccs2)c2ccccc2n1	/	/	-6	2	/	/
Cc1cc(C(=O)Nc2cccc(-c3ccc(N4CCOCC4)nn3)c2)ccc1[N+](=O)[O-]	/	/	51*	/	/	/
COc1ccc2c(c1)C1OCCC1C(c1ccco1)N2 (configuration not stated)	/	/	83*	/	/	/
Cc1onc(-c2ccccc2Cl)c1C(=O)N(C)CC(=O)Nc1ccc(F)c(F)c1F	/	/	3	/	/	/
Cc1ccc(NC(=O)c2ccccc2)s1	0.2	11	53*	2	76*	39
CC(=O)Nc1ccc(N/C=C/C(=O)c2ccc(Cl)cc2)cc1	/	/	13	4	/	/
O=C(Nc1cccc(-c2ccc(N3CCOCC3)nn2)c1)c1ccccc1Cl	/	/	61*	/	/	/
CCOc1cc(C2C(C(=O)c3ccco3)=C(O)C(=O)N2CC2CCCO2)ccc1O (configuration not stated)	/	/	-6	0	/	/
CC1CN(Cc2cc(=O)oc3cc(O)ccc23)CC(C)O1 (configuration not stated)	/	/	9	-1	/	/
O=C(N/N=C/c1cc([N+](=O)[O-])ccc1O)c1ccc(COc2ccc3c(c2)CCC3)o1	/	/	52*	0	/	/
Cc1nc2sc(-c3ccccc3)nn2c(=O)c1Br	0.7	0	28	0	28	17
CC(C)c1ccc2oc3nc(N)c(C(=O)O)cc3c(=O)c2c1	0.1	83*	/	4	95*	/
Cc1nn(-c2ccccc2)c(Cl)c1/C=N/NC(=O)c1ccc(NS(=O)(=O)c2cccs2)cc1	0.3	50	/	0	71*	-11
Cc1ccc2nc(/C(C#N)=C\c3ccc(N4CCOCC4)o3)[nH]c2c1	0.4	15	32	3	62*	16
O=C(/C=C/Nc1ccccc1F)c1ccc(Br)cc1	0.2	40	68*	-4	80*	21
Cc1cc(C)c(C(=O)Nc2ccc3c(c2)OCCO3)c(C)c1	/	/	0	/	/	/
Cc1c(N(C)S(=O)(=O)c2cccc(C(=O)NC(C)C)c2)c(=O)n(-c2ccccc2)n1C	/	/	-11	0	/	/
Cc1cc(/C=C\c2ccc3cc(N(C)C)ccc3[n+]2C)c(C)n1-c1ccccc1	/	/	60*	/	/	/
CC(C)(C)n1cnc2cc(NC(=O)c3cccs3)ccc21	0.3	6	50	4	71*	14
CCN1CCN(c2cc(C)c3cc(NC(=S)N4CCCC(C)C4)ccc3n2)CC1 (configuration not stated)	1.1	-5	21	31*	-6	41
